Measurements as given in paper PMC2674521 (Journal of pharmaceutical sciences, 2009).
“And” between values parts separate entries of the source, which are not always exact repeats. Equal entries are not always repeated. Where two headings read alike, the source gives them in different places.

How the values were obtained:
HSA = conditions: cited from earlier work
[1] = no reference given; cited from earlier work
RSA = conditions: ref 46; cited from earlier work
[2] = target: T1, human serum albumin (HSA) (Homo sapiens, UniProt P02768); conditions: cited from earlier work; for % bound to HSA: 40 mg/mL HSA solution
[3] = target: T1, human serum albumin (HSA); format: in vitro ADME; conditions: for increase in free radiopharmaceutical level: 8:1 warfarin:HSA mole ratio vs drug-free; for Unbound [^64Cu]Cu-PTSM: HSA; for % Free [^64Cu]Cu-PTSM: 49°C, 2.5% v/v ethanol
Outline: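 HSA (globulin-free, ≥99.5% fatty acid free) reconstituted in 0.9% saline at 0.66 mM. 100 µL of drug in saline (3.3–53 mM, pH 7) or saline alone (drug-free control) added to 1.0 mL, giving 40 mg/mL HSA at 0.5:1–8:1 drug:HSA. 2–8 µCi 64Cu tracer added and vortexed. Triplicate aliquots ultrafiltered (30,000 Da NMWL) within 5 min, 64Cu gamma-counted.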

[4] = target: T2, canine serum albumin (CSA) (Canis lupus familiaris, UniProt P49822); format: in vitro ADME; conditions: for Unbound level: CSA solutions containing warfarin; for Free tracer: CSA solutions with added ibuprofen
rat serum [5] = target: rat serum (Rattus norvegicus, UniProt P02770); conditions: RSA solution; cited from earlier work
[6] = ref 37, 38; cited from earlier work
rat serum [7] = format: in vitro ADME
[8] = Ultrafiltration of [^64Cu]Cu-PTSM in protein-free saline
Outline: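 Membrane-integrity control without protein: 25 µL ethanol (2.5% v/v) added to 1.0 mL saline containing [64Cu]Cu-PTSM, compared with saline alone. Ultrafiltered through 30,000 Da NMWL membranes, n = 5 per group. % free tracer from 64Cu gamma counts of measured ultrafiltrate and starting-solution volumes.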

[9] = target: T2, canine serum albumin (CSA); conditions: no competing drug; cited from earlier work
[10] = HSA solutions with even high concentrations of L-tryptophan
[11] = drug-free HSA control (drug:HSA mole ratio 0), 40 mg/mL HSA
[12] = ibuprofen:HSA mole ratio 0.5, 40 mg/mL HSA
[13] = ibuprofen:HSA mole ratio 1, 40 mg/mL HSA
[14] = ibuprofen:HSA mole ratio 2, 40 mg/mL HSA
[15] = ibuprofen:HSA mole ratio 4, 40 mg/mL HSA
[16] = ibuprofen:HSA mole ratio 8, 40 mg/mL HSA
[17] = ibuprofen:HSA mole ratios up to 4:1
[18] = warfarin:HSA mole ratio 0.5, 40 mg/mL HSA
[19] = warfarin:HSA mole ratio 1, 40 mg/mL HSA
[20] = warfarin:HSA mole ratio 2, 40 mg/mL HSA
[21] = warfarin:HSA mole ratio 4, 40 mg/mL HSA
[22] = warfarin:HSA mole ratio 8, 40 mg/mL HSA

T2 sequence (P49822 25-608): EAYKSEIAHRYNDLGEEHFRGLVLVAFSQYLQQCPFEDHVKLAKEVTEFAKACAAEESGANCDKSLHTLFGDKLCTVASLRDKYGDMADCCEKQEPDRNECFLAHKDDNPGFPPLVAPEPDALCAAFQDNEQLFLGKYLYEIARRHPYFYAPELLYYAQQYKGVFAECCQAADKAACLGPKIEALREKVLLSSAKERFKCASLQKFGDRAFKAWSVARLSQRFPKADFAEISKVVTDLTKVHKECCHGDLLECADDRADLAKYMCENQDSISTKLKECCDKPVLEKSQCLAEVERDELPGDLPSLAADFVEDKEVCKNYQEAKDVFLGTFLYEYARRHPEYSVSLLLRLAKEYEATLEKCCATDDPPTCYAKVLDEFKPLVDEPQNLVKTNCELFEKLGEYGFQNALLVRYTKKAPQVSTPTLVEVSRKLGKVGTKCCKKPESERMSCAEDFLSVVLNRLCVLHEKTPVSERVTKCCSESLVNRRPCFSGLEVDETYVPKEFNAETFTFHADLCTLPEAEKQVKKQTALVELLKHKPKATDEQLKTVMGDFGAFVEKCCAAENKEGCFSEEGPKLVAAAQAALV
T1 sequence (P02768 25-609): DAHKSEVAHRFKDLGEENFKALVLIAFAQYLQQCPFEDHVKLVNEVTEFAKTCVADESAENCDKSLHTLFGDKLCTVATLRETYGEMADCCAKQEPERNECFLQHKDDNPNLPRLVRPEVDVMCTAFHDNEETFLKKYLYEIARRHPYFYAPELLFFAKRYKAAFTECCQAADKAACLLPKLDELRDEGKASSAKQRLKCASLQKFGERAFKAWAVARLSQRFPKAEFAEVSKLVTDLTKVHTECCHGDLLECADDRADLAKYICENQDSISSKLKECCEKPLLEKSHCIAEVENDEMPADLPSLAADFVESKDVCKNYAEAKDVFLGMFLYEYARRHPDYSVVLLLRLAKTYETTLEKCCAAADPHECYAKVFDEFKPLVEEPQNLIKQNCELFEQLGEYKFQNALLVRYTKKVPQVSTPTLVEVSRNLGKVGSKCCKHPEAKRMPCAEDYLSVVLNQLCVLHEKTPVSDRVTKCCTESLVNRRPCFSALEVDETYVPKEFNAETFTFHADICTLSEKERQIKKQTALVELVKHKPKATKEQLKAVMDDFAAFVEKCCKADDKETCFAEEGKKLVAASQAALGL
Chain of rat serum (Rattus norvegicus, UniProt P02770) (P02770 25-608): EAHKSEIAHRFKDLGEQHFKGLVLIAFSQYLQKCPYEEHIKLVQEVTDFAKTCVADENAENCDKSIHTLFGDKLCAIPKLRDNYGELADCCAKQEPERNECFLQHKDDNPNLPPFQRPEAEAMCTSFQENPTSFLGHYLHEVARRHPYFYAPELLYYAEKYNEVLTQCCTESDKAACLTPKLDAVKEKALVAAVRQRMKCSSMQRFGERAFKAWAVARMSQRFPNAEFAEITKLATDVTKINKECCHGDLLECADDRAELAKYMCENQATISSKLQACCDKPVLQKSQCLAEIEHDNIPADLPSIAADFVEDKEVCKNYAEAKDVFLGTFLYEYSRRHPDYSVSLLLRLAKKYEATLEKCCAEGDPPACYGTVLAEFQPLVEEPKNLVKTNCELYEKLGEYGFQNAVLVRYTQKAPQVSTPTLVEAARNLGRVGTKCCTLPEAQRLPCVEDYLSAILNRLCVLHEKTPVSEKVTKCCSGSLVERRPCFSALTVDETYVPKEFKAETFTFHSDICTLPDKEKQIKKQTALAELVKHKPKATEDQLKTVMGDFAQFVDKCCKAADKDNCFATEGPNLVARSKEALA

CC1(C)S[C@@H]2[C@H](NC(=O)Cc3ccccc3)C(=O)N2[C@H]1C(=O)O [Benzylpenicillin]
affinity constant for the IIA site of HSA (HSA; ref 10): 1200 M⁻¹
affinity (Ka) for the IIA site of HSA (HSA; ref 40-42): 1200 M⁻¹
affinity for site IIA of HSA (Ka) (HSA; reference not given): 1200 M⁻¹
extent of protein binding in human plasma [1]: 50%

Cn1nnnc1SCC1=C(C(=O)O)N2C(=O)[C@@H](NC(=O)[C@H](O)c3ccccc3)[C@H]2SC1 [Cephmandole]
binding to HSA (Ka) (HSA; ref 32): 1200 M⁻¹

NS(=O)(=O)c1cc(C(=O)O)c(NCc2ccco2)cc1Cl [Furosemide]
binding to RSA (RSA): ≤ 99.1%

CC(C)Cc1ccc(C(C)C(=O)O)cc1 (stereo not shown) [Ibuprofen]
affinity (Ka) for the IIIA site of HSA (HSA; ref 10): 2.7e+06 M⁻¹
affinity for the IIIA site of HSA (Ka) (HSA; reference not given): 2.7e+06 M⁻¹

N[C@@H](Cc1c[nH]c2ccccc12)C(=O)O [L-tryptophan]
affinity (Ka) for the IIIA site of HSA (HSA; ref 29-31): 10000 M⁻¹

CC(=O)CC(c1ccccc1)c1c(O)c2ccccc2oc1=O (stereo not shown) [Warfarin]
affinity for HSA (Ka) (HSA; ref 45): 340000 M⁻¹
affinity for HSA (Ka) (HSA; ref 47): 340000 M⁻¹
affinity for HSA (Ka) (HSA; reference not given): 340000 M⁻¹

CN=C([S-])N/N=C(C)/C(C)=N/NC([S-])=NC.[Cu+2] [[^64Cu]Cu-ATSM, diacetyl bis(N^4-methylthiosemicarbazonato)copper(II)]
% bound to HSA [2]: approx. 95%
increase in free radiopharmaceutical level [3]: 300–500%
displacement from HSA [3, 10]: not observed
% Free (corrected) [3, 11]: 5.9 ± 0.4%
% Free (corrected) [3, 12]: 7.1 ± 0.6%
% Free (corrected) [3, 13]: 7.5 ± 0.8%
% Free (corrected) [3, 14]: 8.2 ± 1.1%
% Free (corrected) [3, 15]: 7.3 ± 0.8%
% Free (corrected) [3, 16]: 10.5 ± 1.1%
displacement from HSA [3, 17]: no displacement
% Free (corrected) [3, 18]: 7.3 ± 0.2%
% Free (corrected) [3, 19]: 9.4 ± 0.8%
% Free (corrected) [3, 20]: 12.4 ± 0.9%
% Free (corrected) [3, 21]: 14.5 ± 0.6%
% Free (corrected) [3, 22]: 19.0 ± 1.7%
Unbound level [4]: 37.0%
Free tracer [4]: 43.8%

CN=C([S-])N/N=C/C(C)=N/NC([S-])=NC.[Cu+2] [[^64Cu]Cu-PTSM, pyruvaldehyde bis(N^4-methylthiosemicarbazonato)copper(II)]
% free (rat serum [5]): 14.1 ± 0.3%
log P [6]: 1.9
% bound to HSA [2]: approx. 95%
% free ([2]; HSA solution): 4.3 ± 0.2%
% Free [^64Cu]Cu-PTSM (rat serum [7]; drug:RSA mole ratio 0): 14.7 ± 1.2%
% Free [^64Cu]Cu-PTSM (rat serum [7]; furosemide:RSA mole ratio 1): 20.2 ± 0.7%
% Free [^64Cu]Cu-PTSM (rat serum [7]; furosemide:RSA mole ratio 8): 28.6 ± 0.6%
% Free [^64Cu]Cu-PTSM (rat serum [7]; phenylbutazone:RSA mole ratio 1): 18.6 ± 0.4%
% Free [^64Cu]Cu-PTSM (rat serum [7]; phenylbutazone:RSA mole ratio 8): 20.6 ± 0.4%
% Free [^64Cu]Cu-PTSM (rat serum [7]; warfarin:RSA mole ratio 1): 19.8 ± 0.5%
% Free [^64Cu]Cu-PTSM (rat serum [7]; warfarin:RSA mole ratio 8): 24.1 ± 0.5%
effect of fatty acid addition on HSA binding ([3]; 1:1 fatty acid:HSA ratios (capric, myristic, palmitic, oleic)): little effect
level of free [^64Cu]Cu-PTSM relative to fatty acid-free ([3]; 6:1 fatty acid:HSA mole ratios (capric, myristic, palmitic, oleic)): approximately doubled
increase in free radiopharmaceutical level [3]: 300–500%
displacement from HSA [3, 10]: not observed
% free ([3]; HSA with highest concentration of tryptophan, 4.8 mM (1.0 mg/mL)): 3.2 ± 0.1%
Unbound [^64Cu]Cu-PTSM ([3]; incubated at 49°C for 30 min): 3.8 ± 0.2%
Unbound [^64Cu]Cu-PTSM ([3]; room temperature control solutions): 4.2 ± 0.6%
% Free (corrected) ([3]; benzylpenicillin:HSA mole ratio 0.5, 40 mg/mL HSA): 3.8 ± 0.1%
% Free (corrected) ([3]; benzylpenicillin:HSA mole ratio 1, 40 mg/mL HSA): 3.5 ± 0.1%
% Free (corrected) ([3]; benzylpenicillin:HSA mole ratio 2, 40 mg/mL HSA): 3.3 ± 0.2%
% Free (corrected) ([3]; benzylpenicillin:HSA mole ratio 4, 40 mg/mL HSA): 3.4 ± 0.1%
% Free (corrected) ([3]; benzylpenicillin:HSA mole ratio 8, 40 mg/mL HSA): 3.3 ± 0.1%
% Free [^64Cu]Cu-PTSM ([3]; capric acid:HSA 1:1, 40 mg/mL HSA): 7.5 ± 0.3 (4) %
% Free [^64Cu]Cu-PTSM ([3]; capric acid:HSA 6:1, 40 mg/mL HSA): 12.6 ± 3.5 (5) %
displacement from HSA ([3]; cephmandole, drug:HSA mole ratios up to 4:1): not displaced
% Free (corrected) ([3]; cephmandole:HSA mole ratio 0.5, 40 mg/mL HSA): 3.5 ± 0.1%
% Free (corrected) ([3]; cephmandole:HSA mole ratio 1, 40 mg/mL HSA): 3.2 ± 0.2%
% Free (corrected) ([3]; cephmandole:HSA mole ratio 2, 40 mg/mL HSA): 3.5 ± 0.1%
% Free (corrected) ([3]; cephmandole:HSA mole ratio 4, 40 mg/mL HSA): 4.2 ± 0.2%
% Free (corrected) [3, 11]: 4.0 ± 0.1% and 4.0% and 4.0 ± 0.4%
increase in free [^64Cu]Cu-PTSM in solution ([3]; furosemide:HSA 8:1 mole ratio vs drug-free): > 700%
% Free (corrected) ([3]; furosemide:HSA mole ratio 1, 40 mg/mL HSA): 8.4 ± 0.2%
% Free (corrected) [3, 12]: 3.4 ± 0.1%
% Free (corrected) [3, 13]: 3.4 ± 0.3%
% Free (corrected) [3, 14]: 3.2 ± 0.5%
% Free (corrected) [3, 15]: 4.8 ± 0.2%
% Free (corrected) [3, 16]: 10.1 ± 0.6%
displacement from HSA [3, 17]: no displacement
% Free [^64Cu]Cu-PTSM ([3]; myristic acid:HSA 1:1, 40 mg/mL HSA): 6.8 ± 0.3 (4) %
% Free [^64Cu]Cu-PTSM ([3]; myristic acid:HSA 6:1, 40 mg/mL HSA): 14.6 ± 0.8 (5) %
% Free [^64Cu]Cu-PTSM ([3]; oleic acid:HSA 1:1, 40 mg/mL HSA): 6.0 ± 0.3 (4) %
% Free [^64Cu]Cu-PTSM ([3]; oleic acid:HSA 6:1, 40 mg/mL HSA): 12.7 ± 0.7 (4) %
% Free [^64Cu]Cu-PTSM ([3]; palmitic acid:HSA 1:1, 40 mg/mL HSA): 5.6 ± 0.2 (3) %
% Free [^64Cu]Cu-PTSM ([3]; palmitic acid:HSA 6:1, 40 mg/mL HSA): 9.6 ± 0.3 (4) %
% Free (corrected) ([3]; phenylbutazone:HSA mole ratio 1, 40 mg/mL HSA): 7.1 ± 0.1%
% Free (corrected) ([3]; phenylbutazone:HSA mole ratio 8, 40 mg/mL HSA): 28.7 ± 0.8%
% Free (corrected) [3, 18]: 4.6 ± 0.1%
% Free (corrected) [3, 19]: 5.8 ± 0.7%
% Free (corrected) [3, 20]: 7.7 ± 0.8%
% Free (corrected) [3, 21]: 14.8 ± 0.3%
% Free (corrected) [3, 22]: 20.1 ± 1.5%
free fraction ([4]; 40 mg/mL CSA, 8:1 mole ratio of warfarin (first value)): 36.1 ± 2.8%
Free tracer (% free) ([8]; saline + 2.5% v/v ethanol): 68.0 ± 2.3%
Free tracer (% free) ([8]; saline control): 67.2 ± 0.7%
% free in canine serum albumin (CSA) solutions [9]: approximately 42%

C=CC1=C(C)/C(=C/c2[nH]c(Cc3[nH]c(/C=C4\NC(=O)C(C)=C4C=C)c(C)c3CCC(=O)O)c(CCC(=O)O)c2C)NC1=O [bilirubin]
association with HSA (Ka) (HSA; site believed distinct from the IIA and IIIA drug sites, no reference given): 9.5e+07 M⁻¹

ethylglyoxal bis(thiosemicarbazonato)copper(II) [[^64Cu]Cu-ETS]
% Free (corrected) [3, 11]: 40.6 ± 1.1%
% Free (corrected) [3, 12]: 43.9 ± 2.2%
% Free (corrected) [3, 13]: 42.1 ± 2.7%
% Free (corrected) [3, 14]: 45.8 ± 2.6%
% Free (corrected) [3, 15]: 43.6 ± 3.1%
% Free (corrected) [3, 16]: 49.6 ± 1.2%
interaction with HSA on addition of site IIA or IIIA drugs ([3]; warfarin, ibuprofen up to 8:1): unaffected
% Free (corrected) [3, 18]: 42.8 ± 1.6%
% Free (corrected) [3, 19]: 44.2 ± 1.2%
% Free (corrected) [3, 20]: 45.2 ± 1.3%
% Free (corrected) [3, 21]: 42.8 ± 3.4%
% Free (corrected) [3, 22]: 44.7 ± 2.7%
Unbound level [4]: 40.4%
Free tracer [4]: 39.5%
